From ChEMBL document CHEMBL2396554, “Synthesis and biological evaluation of metabolites of 2-n-butyl-9-methyl-8-[1,2,3]triazol-2-yl-9H-purin-6-ylamine (ST1535), a potent antagonist of the A2A adenosine receptor for the treatment of Parkinson's disease” (J Med Chem, 2013)
Calls of active or inactive are those of the source. No cut-off for these calls is given here.

Experiments:
Adenosine receptor A2a [1] = target: T1, Adenosine receptor A2a (Homo sapiens, UniProt P29274); assay: Displacement of [3H]ZM241385 from human recombinant adenosine A2A receptor expressed in HEK293 cells after 1 hr by competitive binding assay; format: cell-based
Procedure, shortened: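 HEK293 membranes expressing human A2A receptor pretreated with 2 IU/mL adenosine deaminase, 30 min at 37 °C. Competition with [3H]ZM241385 at its Kd (2 nM) using 5–10 µg protein and test compound 0.01–10,000 nM, 1 h at 4 °C in 50 mM Tris-HCl pH 7.4, 10 mM MgCl2. Nonspecific binding with 10 µM unlabeled ZM241385. Ki via Cheng–Prusoff; four experiments in triplicate.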

Adenosine receptor A1 = target: T2, Adenosine receptor A1 (Homo sapiens, UniProt P30542); assay: Displacement of [3H]DPCPX from human recombinant adenosine A1 receptor expressed in CHO-K1 cells after 60 mins; format: cell-based
T2 sequence (P30542 whole entry): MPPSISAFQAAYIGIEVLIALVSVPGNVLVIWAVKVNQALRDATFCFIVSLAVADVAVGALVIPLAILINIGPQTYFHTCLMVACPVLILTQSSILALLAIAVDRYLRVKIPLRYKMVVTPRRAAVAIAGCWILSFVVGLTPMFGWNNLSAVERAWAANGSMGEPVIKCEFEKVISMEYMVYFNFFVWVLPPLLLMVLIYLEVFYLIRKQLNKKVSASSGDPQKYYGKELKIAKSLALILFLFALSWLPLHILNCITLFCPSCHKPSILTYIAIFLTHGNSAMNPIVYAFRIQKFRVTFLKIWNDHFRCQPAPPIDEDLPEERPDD

[2] = target: T3, Adenosine receptor A3 (Homo sapiens) (UniProt P0DMS8); assay: Inhibition of human adenosine A3 receptor at 10 uM
T3 sequence (whole entry): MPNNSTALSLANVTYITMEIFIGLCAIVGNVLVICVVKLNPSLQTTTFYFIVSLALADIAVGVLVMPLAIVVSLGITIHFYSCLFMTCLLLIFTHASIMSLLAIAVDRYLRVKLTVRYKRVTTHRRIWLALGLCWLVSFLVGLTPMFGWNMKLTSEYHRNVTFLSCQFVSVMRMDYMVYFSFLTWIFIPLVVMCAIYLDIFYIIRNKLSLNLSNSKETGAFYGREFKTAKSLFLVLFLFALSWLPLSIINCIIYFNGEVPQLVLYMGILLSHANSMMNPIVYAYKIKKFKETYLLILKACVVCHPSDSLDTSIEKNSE

[3] = target: T4, Adenosine receptor A1 (Homo sapiens) (UniProt P30542); assay: Inhibition of human recombinant adenosine A1 receptor expressed in CHO-K1 cells at 10 uM; format: cell-based
T4 sequence (whole entry): T2 sequence (P30542 whole entry)

[4] = target: T3, Adenosine receptor A3 (Homo sapiens); assay: Binding affinity to human adenosine A3 receptor
Adenosine receptor A2a [5] = target: T1, Adenosine receptor A2a; assay: Inhibition of human recombinant adenosine A2A receptor expressed in HEK293 cells at 10 uM; format: cell-based
Mus musculus [6] = assay: Induction of striatal movement in CD1 mouse at 20 to 200 mg/kg, po after 60 to 240 mins by Irwin test; format: functional, organism-based
Procedure, shortened: (§1)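 Irwin test in CD-1 mice, 5–6 weeks old, 4 per group. Compounds suspended in 0.1% Tween 80 in 0.5% CMC and given orally at 20, 100 and 200 mg/kg in 10 mL/kg. Behaviour recorded by camera at 60 and 240 min after dosing; stereotypies scored: sniffing (limbic), licking and biting (striatal).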

Mus musculus [7] = assay: Induction of limbic movement in CD1 mouse at 20 to 200 mg/kg, po after 60 to 240 mins by Irwin test; format: functional, organism-based; details: Limbic system; procedure, shortened: as §1
Adenosine receptor A2a [8] = target: T1, Adenosine receptor A2a; assay: Antagonist activity at human adenosine A2A receptor expressed in HEK293 cells assessed as inhibition of NECA-induced cAMP accumulation incubated for 10 mins prior to NECA addition; format: functional, cell-based
Procedure, shortened: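 HEK-293 cells stably expressing human A2A, plated 48 h ahead. They were pretreated 10 min at 37 °C with 0.5 mM Ro20-1724 and 2 IU/mL adenosine deaminase, then compound (10^-4 to 10^-10 M) for 10 min at 37 °C, then 100 nM NECA for 20 min. cAMP was extracted and measured by enzyme immunoassay. IC50 came from nonlinear regression of four independent experiments.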

T1 sequence (P29274 whole entry): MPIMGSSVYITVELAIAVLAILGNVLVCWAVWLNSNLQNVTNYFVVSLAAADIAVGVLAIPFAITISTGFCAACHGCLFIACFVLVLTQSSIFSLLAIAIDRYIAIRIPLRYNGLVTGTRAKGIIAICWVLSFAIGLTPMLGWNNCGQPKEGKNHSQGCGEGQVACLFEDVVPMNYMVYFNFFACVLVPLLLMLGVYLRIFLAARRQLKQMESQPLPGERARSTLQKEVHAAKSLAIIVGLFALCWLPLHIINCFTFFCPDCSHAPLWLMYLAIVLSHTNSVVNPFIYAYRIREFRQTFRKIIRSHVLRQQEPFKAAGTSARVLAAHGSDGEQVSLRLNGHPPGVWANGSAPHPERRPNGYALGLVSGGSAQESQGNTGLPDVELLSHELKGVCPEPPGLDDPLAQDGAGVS

Structure (SMILES)	Ki (Adenosine receptor A1) [nM]	inhibition [2] [%]	inhibition [3]	Activity [4]	inhibition (Adenosine receptor A2a [5])	IC50 (Adenosine receptor A2a [8]) [nM]	Ki (Adenosine receptor A2a [1]) [nM]	Activity (Mus musculus [6])	Activity (Mus musculus [7])
CCC(O)Cc1nc(N)c2nc(-n3nccn3)n(C)c2n1 (configuration not stated)	–	–	–	–	–	–	64	–	–
C[C@@H](O)CCc1nc(N)c2nc(-n3nccn3)n(C)c2n1	34	–	–	–	–	–	7.5	–	–
Cn1c(-n2nccn2)nc2c(N)nc(CCCCO)nc21	150	47	Active	inactive	Active	–	–	–	–
CC(=O)CCc1nc(N)c2nc(-n3nccn3)n(C)c2n1	–	56	Active	inactive	Active	–	–	Active	Active
CCCC(O)c1nc(N)c2nc(-n3nccn3)n(C)c2n1 (racemic)	160	55	Active	inactive	Active	–	–	Active	Active
CC(O)CCc1nc(N)c2nc(-n3nccn3)n(C)c2n1 (racemic)	34	61	Active	inactive	Active	–	8.4	Active	Active

Continued, in another order:

Ki (Adenosine receptor A1) [nM]	inhibition [2] [%]	inhibition [3]	Activity [4]	inhibition (Adenosine receptor A2a [5])	IC50 (Adenosine receptor A2a [8]) [nM]	Structure (SMILES)	Ki (Adenosine receptor A2a [1]) [nM]	Activity (Mus musculus [6])	Activity (Mus musculus [7])
53	–	–	–	–	–	C[C@H](O)CCc1nc(N)c2nc(-n3nccn3)n(C)c2n1	–	–	–
100	–	–	–	–	430	CCCCc1nc(N)c2nc(-n3nccn3)n(C)c2n1 [ST1535]	–	–	–
